{"source": "ChEMBL document CHEMBL2202989", "about": "“New adamantane phenylalkylamines with σ-receptor binding affinity and anticancer activity, associated with putative antagonism of neuropathic pain” (J Med Chem, 2012)", "assay_type_in_all_cases": "functional", "key": {"IGROV-1 [1]": {"tested_on": "IGROV-1", "experiment": "Cell cycle arrest in human IGROV1 cells assessed as accumulation at S phase at 5 uM after 24 hrs using propidium iodide staining by FACS analysis (reference value: 29 %)"}, "PC-3 [2]": {"tested_on": "PC-3", "experiment": "Cell cycle arrest in human PC3 cells assessed as accumulation at sub G1 phase at 15 uM after 24 hrs using propidium iodide staining by FACS analysis (reference value: 4 %)"}, "IGROV-1 [3]": {"tested_on": "IGROV-1", "experiment": "Cell cycle arrest in human IGROV1 cells assessed as accumulation at S phase at 15 uM after 24 hrs using propidium iodide staining by FACS analysis (reference value: 29 %)"}, "BXPC-3 [4]": {"tested_on": "BXPC-3", "experiment": "Cell cycle arrest in human BxPC3 cells assessed as accumulation at G2 phase at 0.5 uM after 24 hrs using propidium iodide staining by FACS analysis (reference value: 12 %)", "how_it_was_run": "(§1)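 Cells were plated 24 h before treatment and exposed for 24 h at final 0.5, 5, 15 and 50 μM in 0.5% DMSO, against vehicle-treated controls. Cells were then trypsinised and fixed in cold ethanol for 3 h at 4 °C. They were stained in a mix of RNase (200 μg/mL) and PI (1 mg/mL) for 45 min at room temperature in the dark. Flow cytometry used 488 nm excitation and 10 000 gated cells. Phase percentages were assigned from DNA content.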"}, "MIA PaCa-2": {"tested_on": "MIA PaCa-2", "experiment": "Growth inhibition of human MIAPaCa2 cells after 48 hrs by SRB assay", "conditions": "MIA PaCa-2, 48 h", "how_it_was_run": "(§2)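 Cells grown in RPMI 1640 with 5% heat-inactivated FCS, 2 mM L-glutamine and antibiotics, 37 °C, 5% CO2. Seeded at 3500–30000 cells/well and left 24 h before dosing. DMSO solutions added at 10-fold dilutions from 100 to 0.01 μM for 48 h. Cells TCA-fixed and SRB-stained, absorbance read at 540 nm; GI50 derived against the time-zero plate.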"}, "OVCAR-5": {"tested_on": "OVCAR-5", "experiment": "Antitumor activity against human OVCAR5 cells xenografted in SCID mouse assessed as tumor growth inhibition at 55 mg/kg, ip administered 5 consecutive days in a week for two cycles measured after 2 cycles relative to control", "conditions": "OVCAR-5, ip, route intraperitoneal, read-out: TGI", "how_it_was_run": "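SCID mice carried OVCAR5 xenografts (10^6 cells per inoculum), 16 mice (32 tumors) per group, with ip dosing in 5% Tween 80 from a tumor volume of about 100 mm3. Caliper volume was measured twice weekly and %ΔT/ΔC derived. At termination, primary tumors were weighed and secondary metastases were scored at axillary and bone sites (n = 7−8). Two-tailed t test.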"}, "IGROV-1 [5]": {"tested_on": "IGROV-1", "experiment": "Cell cycle arrest in human IGROV1 cells assessed as accumulation at S phase at 50 uM after 24 hrs using propidium iodide staining by FACS analysis (reference value: 29 %)"}, "IGROV-1 [6]": {"tested_on": "IGROV-1", "experiment": "Induction of apoptosis in human IGROV1 cells assessed as total apoptotic death at 50 uM using annexin V/7-AAD by FACS analysis (reference value: 13 %)", "how_it_was_run": "(§3)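 Cells plated 24 h before treatment, then exposed 24 h to 0.5, 5, 15 or 50 μM compound (final DMSO 0.5%); vehicle controls included. Cells scraped and stained with annexin V-FITC and 7-AAD for 15 min on ice in the dark. Flow cytometry with 488 nm excitation, 10,000 gated cells. Early apoptosis was annexin V+/7-AAD−, late was annexin V+/7-AAD+.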"}, "IGROV-1 [7]": {"tested_on": "IGROV-1", "experiment": "Induction of apoptosis in human IGROV1 cells assessed as early apoptosis at 5 uM using annexin V/7-AAD by FACS analysis (reference value: 9 %)"}, "PC-3 [8]": {"tested_on": "PC-3", "experiment": "Induction of apoptosis in human PC3 cells assessed as early apoptosis at 15 uM using annexin V/7-AAD by FACS analysis (reference value: 5 %)"}, "IGROV-1 [9]": {"tested_on": "IGROV-1", "experiment": "Induction of apoptosis in human IGROV1 cells assessed as total apoptotic death at 0.5 uM using annexin V/7-AAD by FACS analysis (reference value: 13 %)", "how_it_was_run": "as §3"}, "BXPC-3 [10]": {"tested_on": "BXPC-3", "experiment": "Induction of apoptosis in human BxPC3 cells assessed as total apoptotic death at 5 uM using annexin V/7-AAD by FACS analysis (reference value: 18 %)", "how_it_was_run": "as §3"}, "BXPC-3 [11]": {"tested_on": "BXPC-3", "experiment": "Cell cycle arrest in human BxPC3 cells assessed as accumulation at S phase at 0.5 uM after 24 hrs using propidium iodide staining by FACS analysis (reference value: 33 %)", "how_it_was_run": "as §1"}, "PC-3 [12]": {"tested_on": "PC-3", "experiment": "Induction of apoptosis in human PC3 cells assessed as early apoptosis at 5 uM using annexin V/7-AAD by FACS analysis (reference value: 5 %)", "how_it_was_run": "as §3"}, "PC-3 [13]": {"tested_on": "PC-3", "experiment": "Induction of apoptosis in human PC3 cells assessed as total apoptotic death at 15 uM using annexin V/7-AAD by FACS analysis (reference value: 8 %)", "how_it_was_run": "as §3"}, "BXPC-3 [14]": {"tested_on": "BXPC-3", "experiment": "Cell cycle arrest in human BxPC3 cells assessed as accumulation at G1 phase at 0.5 uM after 24 hrs using propidium iodide staining by FACS analysis (reference value: 41 %)", "how_it_was_run": "as §1"}, "PC-3 [15]": {"tested_on": "PC-3", "experiment": "Cell cycle arrest in human PC3 cells assessed as accumulation at sub G1 phase at 50 uM after 24 hrs using propidium iodide staining by FACS analysis (reference value: 4 %)"}, "BXPC-3 [16]": {"tested_on": "BXPC-3", "experiment": "Induction of apoptosis in human BxPC3 cells assessed as cleaved caspase3 containing cells at 15 uM by antibody-based FACS analysis (reference value: 8.2 %)"}, "IGROV-1 [17]": {"tested_on": "IGROV-1", "experiment": "Cell cycle arrest in human IGROV1 cells assessed as accumulation at >G2/M phase at 50 uM after 24 hrs using propidium iodide staining by FACS analysis (reference value: 21 %)", "how_it_was_run": "as §1"}, "IGROV-1 [18]": {"tested_on": "IGROV-1", "experiment": "Growth inhibition of human IGROV1 cells after 48 hrs by SRB assay", "conditions": "IGROV-1, 48 h", "how_it_was_run": "as §2"}, "BXPC-3 [19]": {"tested_on": "BXPC-3", "experiment": "Cell cycle arrest in human BxPC3 cells assessed as accumulation at sub G1 phase at 15 uM after 24 hrs using propidium iodide staining by FACS analysis (reference value: 9 %)", "how_it_was_run": "as §1"}, "BXPC-3 [20]": {"tested_on": "BXPC-3", "experiment": "Induction of apoptosis in human BxPC3 cells assessed as early apoptosis at 15 uM using annexin V/7-AAD by FACS analysis (reference value: 9 %)"}, "PC-3 [21]": {"tested_on": "PC-3", "experiment": "Induction of apoptosis in human PC3 cells assessed as cleaved caspase3 containing cells at 0.5 uM by antibody-based FACS analysis (reference value: 3.2 %)"}, "PC-3 [22]": {"tested_on": "PC-3", "experiment": "Induction of apoptosis in human PC3 cells assessed as late apoptosis at 50 uM using annexin V/7-AAD by FACS analysis (reference value: 3 %)"}, "DU-145": {"tested_on": "DU-145", "experiment": "Antitumor activity against human DU145 cells xenografted in SCID mouse assessed as tumor growth inhibition at 55 mg/kg, ip administered 5 consecutive days in a week for two cycles measured after 2 cycles relative to control", "conditions": "DU-145, ip, route intraperitoneal, read-out: TGI", "how_it_was_run": "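DU145 xenografts were grown in SCID mice from 10^6-cell inocula, with at least 30 animals in total. Treatment started ip at a mean tumor volume of about 100 mm3. The test agent was given in 5% Tween 80; paclitaxel was dissolved in Cremophor and diluted in saline. Caliper volumes were taken twice weekly and %ΔT/ΔC calculated; two-tailed t test.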"}, "BXPC-3 [23]": {"tested_on": "BXPC-3", "experiment": "Induction of apoptosis in human BxPC3 cells assessed as early apoptosis at 5 uM using annexin V/7-AAD by FACS analysis (reference value: 9 %)"}, "[24]": {"conditions": "read-out: LC50 (the source's name)"}}, "data": [{"smiles": "CN1CCN(CCCc2ccc(C(c3ccccc3)C34CC5CC(CC(C5)C3)C4)cc2)CC1", "note": "(stereo not given)", "values": [{"measurement": "Activity", "setting": "IGROV-1 [1]", "value": 27, "unit": "%"}, {"measurement": "Activity", "setting": "PC-3 [2]", "value": 25, "unit": "%"}, {"measurement": "Activity", "setting": "IGROV-1 [3]", "value": 25, "unit": "%"}, {"measurement": "Activity", "setting": "BXPC-3 [4]", "value": 11, "unit": "%"}, {"measurement": "GI50", "setting": "MIA PaCa-2", "value": 9.39, "unit": "µM"}, {"measurement": "TGI", "setting": "MIA PaCa-2", "value": 40.1, "unit": "µM"}, {"measurement": "CC50", "setting": "MIA PaCa-2; [24]", "value": 0.0726, "unit": "µM"}, {"measurement": "inhibition in vivo at 55 mg/kg", "setting": "OVCAR-5", "value": 44.5, "unit": "%"}, {"measurement": "Activity", "setting": "IGROV-1 [5]", "value": 28, "unit": "%"}, {"measurement": "Activity", "setting": "IGROV-1 [6]", "value": 64, "unit": "%"}, {"measurement": "Activity", "setting": "IGROV-1 [7]", "value": 10, "unit": "%"}, {"measurement": "Activity", "setting": "PC-3 [8]", "value": 9, "unit": "%"}, {"measurement": "Activity", "setting": "IGROV-1 [9]", "value": 11, "unit": "%"}, {"measurement": "Activity", "setting": "BXPC-3 [10]", "value": 21, "unit": "%"}, {"measurement": "Activity", "setting": "BXPC-3 [11]", "value": 31, "unit": "%"}, {"measurement": "Activity", "setting": "PC-3 [12]", "value": 5, "unit": "%"}, {"measurement": "Activity", "setting": "PC-3 [13]", "value": 16, "unit": "%"}, {"measurement": "Activity", "setting": "BXPC-3 [14]", "value": 41, "unit": "%"}, {"measurement": "Activity", "setting": "PC-3 [15]", "value": 12, "unit": "%"}, {"measurement": "Activity", "setting": "BXPC-3 [16]", "value": 17.5, "unit": "%"}, {"measurement": "Activity", "setting": "IGROV-1 [17]", "value": 15, "unit": "%"}, {"measurement": "GI50", "setting": "IGROV-1 [18]", "value": 4.54, "unit": "µM"}, {"measurement": "TGI", "setting": "IGROV-1 [18]", "value": 11.9, "unit": "µM"}, {"measurement": "CC50", "setting": "IGROV-1 [18]; [24]", "value": 0.0748, "unit": "µM"}, {"measurement": "Activity", "setting": "BXPC-3 [19]", "value": 24, "unit": "%"}, {"measurement": "Activity", "setting": "BXPC-3 [20]", "value": 19, "unit": "%"}, {"measurement": "Activity", "setting": "PC-3 [21]", "value": 1.7, "unit": "%"}, {"measurement": "Activity", "setting": "PC-3 [22]", "value": 9, "unit": "%"}, {"measurement": "inhibition in vivo at 55 mg/kg", "setting": "DU-145", "value": 71.4, "unit": "%"}, {"measurement": "Activity", "setting": "BXPC-3 [23]", "value": 11, "unit": "%"}]}]}
